How the values were obtained:
D(3) dopamine receptor = D(3) dopamine receptor (Homo sapiens, UniProt P35462); assay: Inhibition of dopamine D3 receptor
[1] = target: Sodium-dependent noradrenaline transporter (Homo sapiens, UniProt P23975); assay: Inhibition of NET
Mu-type opioid receptor = Mu-type opioid receptor (Homo sapiens, UniProt P35372); assay: Inhibition of mu opioid receptor
[2] = target: Sodium-dependent serotonin transporter (Homo sapiens, UniProt P31645); assay: Inhibition of SERT
Histamine H2 receptor = Histamine H2 receptor (Homo sapiens, UniProt P25021); assay: Inhibition of histamine H2 receptor
D(2) dopamine receptor = D(2) dopamine receptor (Homo sapiens, UniProt P14416); assay: Inhibition of dopamine D2 receptor
[3] = target: T1, Growth hormone secretagogue receptor type 1 (Homo sapiens, UniProt Q92847); assay: Antagonist activity at human GHSR expressed in CHOK1 cells assessed as inhibition of ghrelin-induced intracellular calcium flux by aequorin flash luminescence assay; assay type: functional, cell-based, CHO-K1
Method in brief: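 Aequorin flash luminescence in CHO-K1 cells stably co-expressing human ghrelin receptor and aequorin. […] IC50 values are means of three determinations.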

[4] = target: T2, Alpha-2A adrenergic receptor (Homo sapiens, UniProt P08913); assay: Inhibition of alpha2A adrenergic receptor
T2 sequence (P08913 whole entry): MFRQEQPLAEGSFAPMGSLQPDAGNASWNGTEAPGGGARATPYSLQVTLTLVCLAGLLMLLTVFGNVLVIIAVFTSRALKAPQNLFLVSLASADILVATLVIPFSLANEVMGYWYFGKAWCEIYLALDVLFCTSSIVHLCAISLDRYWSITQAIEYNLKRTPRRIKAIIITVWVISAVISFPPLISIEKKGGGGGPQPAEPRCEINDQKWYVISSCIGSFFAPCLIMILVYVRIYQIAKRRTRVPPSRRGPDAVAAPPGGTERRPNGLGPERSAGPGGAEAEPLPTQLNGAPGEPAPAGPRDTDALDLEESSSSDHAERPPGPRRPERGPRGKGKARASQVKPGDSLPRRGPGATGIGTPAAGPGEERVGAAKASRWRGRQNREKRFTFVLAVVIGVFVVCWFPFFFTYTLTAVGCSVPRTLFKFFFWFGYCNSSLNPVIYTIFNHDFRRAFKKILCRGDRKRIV

[5] = target: Sodium-dependent dopamine transporter (Homo sapiens, UniProt Q01959); assay: Inhibition of DAT
[6] = target: Muscarinic acetylcholine receptor M3 (Homo sapiens, UniProt P20309); assay: Inhibition of muscarinic M3 receptor
[7] = target: Kappa-type opioid receptor (Homo sapiens, UniProt P41145); assay: Inhibition of kappa opioid receptor
[8] = target: T3, 5-hydroxytryptamine receptor 2C (Homo sapiens, UniProt P28335); assay: Inhibition of 5HT2C (receptor)
T3 sequence (P28335 whole entry): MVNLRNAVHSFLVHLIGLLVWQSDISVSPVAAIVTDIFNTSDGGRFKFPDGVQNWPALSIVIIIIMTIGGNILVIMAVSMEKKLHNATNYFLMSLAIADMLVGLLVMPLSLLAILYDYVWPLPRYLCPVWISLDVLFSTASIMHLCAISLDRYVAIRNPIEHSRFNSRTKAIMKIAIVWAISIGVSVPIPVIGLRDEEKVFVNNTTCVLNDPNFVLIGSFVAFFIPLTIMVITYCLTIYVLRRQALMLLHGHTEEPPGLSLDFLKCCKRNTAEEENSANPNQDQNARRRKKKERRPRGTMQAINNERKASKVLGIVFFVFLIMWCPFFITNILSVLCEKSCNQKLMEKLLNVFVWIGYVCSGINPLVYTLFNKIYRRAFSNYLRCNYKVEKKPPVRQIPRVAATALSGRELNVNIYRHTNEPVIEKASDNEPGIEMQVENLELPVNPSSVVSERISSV

[9] = target: 5-hydroxytryptamine receptor 2A (Homo sapiens, UniProt P28223); assay: Inhibition of 5HT2A (receptor)
[10] = target: Growth hormone secretagogue receptor type 1 (Rattus norvegicus) (UniProt O08725); assay: Agonist activity at rat GHSR expressed in CHO cells assessed as increase in ghrelin-induced [3H]IP accumulation at 10 uM after 1 hr by scintillation counting relative to ghrelin; assay type: functional, cell-based
Method in brief: (§1)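 CHO cells stably expressing human or rat GHSR labelled 12 h with 3H-inositol (1 µCi/mL in DMEM), then exposed to ghrelin or compound at 37 °C for 1.0 h. Lysis with 20 mM formic acid, 4 °C, 4 h. Extract taken onto SPA beads, 12 h in the dark, then radioactivity counted. IP accumulation expressed as % of maximal ghrelin response at 10, 1.0 and 0.1 µM.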

[11] = target: T1, Growth hormone secretagogue receptor type 1; assay: Agonist activity at human GHSR expressed in CHO cells assessed as increase in ghrelin-induced [3H]IP accumulation at 10 uM after 1 hr by scintillation counting relative to ghrelin; assay type: functional, cell-based; method in brief: as §1
[12] = Induction of growth hormone release from Sprague-Dawley rat pituitary cells at 1 uM after 20 mins by RIA assay relative to ghrelin; assay type: functional, Pituitary gland cell
Method in brief: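 Pituitary cells from 6–8-week-old male SD rats plated on poly-D-lysine and cultured 3 days at 37 °C. Washed with DMEM assay buffer (20 mM Hepes, 0.3% BSA) and held 5 min at 37 °C. Treated with rat ghrelin or compound for 20 min, then GH release measured as % of maximal ghrelin response. Means of three determinations.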

Histamine H2 receptor, sequence (P25021 whole entry): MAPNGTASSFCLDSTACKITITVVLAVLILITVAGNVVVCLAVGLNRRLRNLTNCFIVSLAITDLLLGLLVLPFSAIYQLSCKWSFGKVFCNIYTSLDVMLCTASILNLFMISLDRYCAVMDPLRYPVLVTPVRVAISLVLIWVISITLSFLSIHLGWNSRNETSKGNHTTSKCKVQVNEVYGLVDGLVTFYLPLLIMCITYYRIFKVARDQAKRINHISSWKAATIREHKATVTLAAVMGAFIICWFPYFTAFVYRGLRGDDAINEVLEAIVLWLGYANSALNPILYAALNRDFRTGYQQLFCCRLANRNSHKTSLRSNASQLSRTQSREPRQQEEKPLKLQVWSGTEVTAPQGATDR
Growth hormone secretagogue receptor type 1 (Rattus norvegicus), sequence (O08725 whole entry): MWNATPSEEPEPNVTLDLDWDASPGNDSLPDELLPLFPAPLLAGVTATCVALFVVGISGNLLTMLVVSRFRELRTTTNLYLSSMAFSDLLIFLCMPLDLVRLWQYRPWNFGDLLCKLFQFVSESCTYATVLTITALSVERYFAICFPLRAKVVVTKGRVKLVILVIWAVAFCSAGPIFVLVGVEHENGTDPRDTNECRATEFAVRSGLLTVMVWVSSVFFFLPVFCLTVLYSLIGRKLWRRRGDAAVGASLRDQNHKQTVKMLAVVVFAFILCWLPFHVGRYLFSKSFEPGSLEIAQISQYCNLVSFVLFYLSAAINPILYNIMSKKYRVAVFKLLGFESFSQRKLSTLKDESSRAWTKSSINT
Sodium-dependent noradrenaline transporter, sequence (P23975 whole entry): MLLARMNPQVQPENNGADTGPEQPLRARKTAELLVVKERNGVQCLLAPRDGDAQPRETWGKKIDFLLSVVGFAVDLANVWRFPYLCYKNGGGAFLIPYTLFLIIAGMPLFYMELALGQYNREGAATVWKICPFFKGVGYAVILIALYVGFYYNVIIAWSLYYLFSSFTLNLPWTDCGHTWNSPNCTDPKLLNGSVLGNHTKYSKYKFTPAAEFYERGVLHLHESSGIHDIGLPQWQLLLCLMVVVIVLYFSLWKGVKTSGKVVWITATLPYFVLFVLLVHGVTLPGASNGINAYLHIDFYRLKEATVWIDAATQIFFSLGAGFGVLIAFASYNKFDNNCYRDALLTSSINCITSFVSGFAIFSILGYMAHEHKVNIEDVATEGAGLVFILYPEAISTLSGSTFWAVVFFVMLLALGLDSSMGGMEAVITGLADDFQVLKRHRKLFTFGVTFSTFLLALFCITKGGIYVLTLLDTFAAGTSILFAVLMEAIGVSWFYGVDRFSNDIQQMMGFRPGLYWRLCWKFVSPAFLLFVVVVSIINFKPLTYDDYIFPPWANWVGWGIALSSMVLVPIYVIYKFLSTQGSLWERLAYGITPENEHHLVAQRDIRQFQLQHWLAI
T1 sequence (Q92847 whole entry): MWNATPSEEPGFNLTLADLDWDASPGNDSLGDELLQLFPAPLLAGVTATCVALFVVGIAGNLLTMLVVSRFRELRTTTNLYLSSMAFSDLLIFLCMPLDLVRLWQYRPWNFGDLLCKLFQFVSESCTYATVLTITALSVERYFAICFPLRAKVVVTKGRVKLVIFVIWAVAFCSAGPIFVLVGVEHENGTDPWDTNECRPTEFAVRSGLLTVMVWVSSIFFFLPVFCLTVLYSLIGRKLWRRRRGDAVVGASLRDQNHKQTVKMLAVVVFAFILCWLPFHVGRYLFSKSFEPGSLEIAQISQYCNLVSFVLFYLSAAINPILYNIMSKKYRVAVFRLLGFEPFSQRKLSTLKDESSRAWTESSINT
Kappa-type opioid receptor, sequence (P41145 whole entry): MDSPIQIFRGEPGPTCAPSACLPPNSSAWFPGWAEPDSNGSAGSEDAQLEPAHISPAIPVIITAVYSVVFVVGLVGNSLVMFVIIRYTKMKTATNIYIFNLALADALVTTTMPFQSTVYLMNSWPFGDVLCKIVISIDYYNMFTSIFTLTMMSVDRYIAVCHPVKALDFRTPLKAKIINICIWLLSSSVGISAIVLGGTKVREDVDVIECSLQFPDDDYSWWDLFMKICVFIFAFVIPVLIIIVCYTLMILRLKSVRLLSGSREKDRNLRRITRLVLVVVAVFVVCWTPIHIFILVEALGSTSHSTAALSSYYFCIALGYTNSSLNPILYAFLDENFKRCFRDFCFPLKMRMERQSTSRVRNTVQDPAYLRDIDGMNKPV
D(3) dopamine receptor, sequence (P35462 whole entry): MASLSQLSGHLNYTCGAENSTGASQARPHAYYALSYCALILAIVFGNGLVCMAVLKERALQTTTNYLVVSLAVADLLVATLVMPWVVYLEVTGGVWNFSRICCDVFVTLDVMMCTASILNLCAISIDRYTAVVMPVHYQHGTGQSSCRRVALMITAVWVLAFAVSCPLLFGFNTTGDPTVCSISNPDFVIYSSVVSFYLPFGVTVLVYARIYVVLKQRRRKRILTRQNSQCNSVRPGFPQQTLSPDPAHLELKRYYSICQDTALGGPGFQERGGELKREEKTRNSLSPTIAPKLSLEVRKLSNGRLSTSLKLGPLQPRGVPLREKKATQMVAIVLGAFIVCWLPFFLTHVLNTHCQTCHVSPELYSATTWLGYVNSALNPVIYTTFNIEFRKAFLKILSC
Mu-type opioid receptor, sequence (P35372 whole entry): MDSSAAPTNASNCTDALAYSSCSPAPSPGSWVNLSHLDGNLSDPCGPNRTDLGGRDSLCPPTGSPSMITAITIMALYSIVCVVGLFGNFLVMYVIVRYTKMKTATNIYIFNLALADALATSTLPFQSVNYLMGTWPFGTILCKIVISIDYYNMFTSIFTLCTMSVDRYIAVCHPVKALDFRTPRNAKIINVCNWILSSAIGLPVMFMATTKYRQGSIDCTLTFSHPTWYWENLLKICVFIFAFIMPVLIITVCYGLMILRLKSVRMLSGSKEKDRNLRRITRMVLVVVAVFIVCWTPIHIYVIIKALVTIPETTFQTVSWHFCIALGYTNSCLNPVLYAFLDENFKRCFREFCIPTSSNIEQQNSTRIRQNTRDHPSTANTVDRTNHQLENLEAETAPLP
D(2) dopamine receptor, sequence (P14416 whole entry): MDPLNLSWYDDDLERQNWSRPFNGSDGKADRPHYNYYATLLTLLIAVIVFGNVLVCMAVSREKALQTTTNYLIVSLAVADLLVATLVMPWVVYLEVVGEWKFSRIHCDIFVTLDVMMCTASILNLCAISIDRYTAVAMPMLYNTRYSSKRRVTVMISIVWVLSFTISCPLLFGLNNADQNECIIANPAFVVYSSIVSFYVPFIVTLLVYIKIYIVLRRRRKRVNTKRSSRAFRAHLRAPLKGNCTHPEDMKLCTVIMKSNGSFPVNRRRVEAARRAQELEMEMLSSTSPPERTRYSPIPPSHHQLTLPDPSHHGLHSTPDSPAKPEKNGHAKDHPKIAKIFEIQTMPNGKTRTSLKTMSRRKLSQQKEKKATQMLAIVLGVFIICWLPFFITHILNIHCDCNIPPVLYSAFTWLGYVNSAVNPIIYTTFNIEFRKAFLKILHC
Sodium-dependent serotonin transporter, sequence (P31645 whole entry): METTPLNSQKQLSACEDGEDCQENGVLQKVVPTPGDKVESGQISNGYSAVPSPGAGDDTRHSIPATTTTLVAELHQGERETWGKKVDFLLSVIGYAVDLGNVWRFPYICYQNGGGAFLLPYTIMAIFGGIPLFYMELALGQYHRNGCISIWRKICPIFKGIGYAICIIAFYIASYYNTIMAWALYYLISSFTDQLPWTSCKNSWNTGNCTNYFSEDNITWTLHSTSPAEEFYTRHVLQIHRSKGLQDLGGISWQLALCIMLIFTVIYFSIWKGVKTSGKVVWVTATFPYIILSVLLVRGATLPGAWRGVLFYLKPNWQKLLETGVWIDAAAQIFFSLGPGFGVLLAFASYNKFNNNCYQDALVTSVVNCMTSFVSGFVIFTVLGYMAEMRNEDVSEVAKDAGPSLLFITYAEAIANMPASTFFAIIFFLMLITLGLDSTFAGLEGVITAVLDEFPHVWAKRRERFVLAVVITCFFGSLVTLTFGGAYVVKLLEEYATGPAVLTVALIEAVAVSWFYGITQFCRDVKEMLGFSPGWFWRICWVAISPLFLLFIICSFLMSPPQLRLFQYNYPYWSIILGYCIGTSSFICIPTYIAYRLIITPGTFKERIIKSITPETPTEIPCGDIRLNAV
5-hydroxytryptamine receptor 2A, sequence (P28223 whole entry): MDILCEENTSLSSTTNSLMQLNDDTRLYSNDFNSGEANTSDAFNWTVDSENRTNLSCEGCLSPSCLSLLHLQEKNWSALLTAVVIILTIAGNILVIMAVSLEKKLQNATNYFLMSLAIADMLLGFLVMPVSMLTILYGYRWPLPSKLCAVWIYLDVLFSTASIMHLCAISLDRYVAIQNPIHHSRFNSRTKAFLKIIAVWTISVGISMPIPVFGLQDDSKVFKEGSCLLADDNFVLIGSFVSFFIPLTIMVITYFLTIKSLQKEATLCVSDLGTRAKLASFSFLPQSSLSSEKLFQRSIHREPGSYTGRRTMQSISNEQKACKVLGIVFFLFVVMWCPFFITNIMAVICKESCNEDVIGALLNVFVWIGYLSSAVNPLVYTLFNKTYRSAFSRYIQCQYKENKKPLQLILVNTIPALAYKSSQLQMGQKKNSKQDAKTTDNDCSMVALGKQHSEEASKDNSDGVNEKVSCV

Row | Structure (SMILES) | Ki (D(3) dopamine receptor) [µM] | Ki [1] [µM] | Ki (Mu-type opioid receptor) [µM] | Ki [2] [µM] | Ki (Histamine H2 receptor) [µM] | Ki (D(2) dopamine receptor) [µM] | IC50 [3] [µM] | Ki [4] [µM] | Ki [5] [µM] | Ki [6] [µM] | Ki [7] [µM] | Ki [8] [µM] | Ki [9] [µM] | Activity [10] [%] | Activity [11] [%] | Activity [12] [%]
1 | C[C@H]1CN(C(=O)c2ccc(-c3cccc(C(F)(F)F)c3)cc2)CCN1C(=O)c1ccc2cc[nH]c2c1 | > 10 | > 10 | > 10 | > 10 | > 10 | > 10 | 0.077 | > 10 | > 10 | > 10 | > 10 | > 10 | > 10 |  |  | 
2 | Cc1noc(C)c1-c1ccc(C(=O)N2CCN(C(=O)c3ccc4cc[nH]c4c3)[C@@H](C)C2)cc1 |  |  |  |  |  |  | 0.245 |  |  |  |  |  |  | 5 |  | 
3 | C[C@H]1CN(C(=O)c2ccc(-c3ccccc3Cl)cc2)CCN1C(=O)c1ccc2cc[nH]c2c1 | > 10 | > 10 | > 10 | > 10 | > 10 | > 10 | 0.0021 | > 10 | > 10 | > 10 | > 10 | > 10 | > 10 | 32 | 35 | 24
4 | C[C@H]1CN(C(=O)c2ccc(-c3ccccc3)cc2F)CCN1C(=O)c1ccc2cc[nH]c2c1 |  |  |  |  |  |  | 0.0177 |  |  |  |  |  |  | 43 |  | 
5 | C[C@H]1CN(C(=O)c2ccc(-c3ccccn3)cc2)CCN1C(=O)c1ccc2cc[nH]c2c1 |  |  |  |  |  |  | 0.0422 |  |  |  |  |  |  | 12 |  | 
6 | COc1cccc(-c2ccc(C(=O)N3CCN(C(=O)c4ccc5cc[nH]c5c4)C[C@@H]3C)cc2)c1 |  |  |  |  |  |  | 0.28 |  |  |  |  |  |  |  |  | 
7 | COc1ccc(-c2ccc(C(=O)N3CCN(C(=O)c4ccc5cc[nH]c5c4)[C@@H](C)C3)cc2)cc1 | > 10 | > 10 | > 10 | > 10 | > 10 | > 10 | 0.007 | > 10 | > 10 | > 10 | > 10 | > 10 | > 10 | 34 | 33 | 
8 | C[C@H]1CN(C(=O)c2ccc(N3CCOCC3)cc2)CCN1C(=O)c1ccc2cc[nH]c2c1 |  |  |  |  |  |  | 0.339 |  |  |  |  |  |  |  |  | 
9 | C[C@H]1CN(C(=O)c2ccc(-c3ccccc3)nc2)CCN1C(=O)c1ccc2cc[nH]c2c1 |  |  |  |  |  |  | 0.02 |  |  |  |  |  |  | 19 |  | 
10 | C[C@H]1CN(C(=O)c2ccc(-c3ccc(OC(F)(F)F)cc3)cc2)CCN1C(=O)c1ccc2cc[nH]c2c1 | > 10 | > 10 | > 10 | > 10 | > 10 | > 10 | 0.136 | > 10 | > 10 | > 10 | > 10 | > 10 | > 10 |  |  | 
11 | C[C@H]1CN(C(=O)c2csc(-c3ccccc3F)n2)CCN1C(=O)c1ccc2cc[nH]c2c1 |  |  |  |  |  |  | 0.0337 |  |  |  |  |  |  | 14 |  | 
12 | C[C@H]1CN(C(=O)c2ccc(-c3ccccc3)cc2)CCN1C(=O)c1ccc2cc[nH]c2c1 | > 10 | > 10 | > 10 | > 10 | > 10 | > 10 | 0.006 | > 10 | > 10 | > 10 | > 10 | > 10 | > 10 | 26 | 29 | 
13 | C[C@H]1CN(C(=O)c2ccc(-c3cccnc3)cc2)CCN1C(=O)c1ccc2cc[nH]c2c1 |  |  |  |  |  |  | 0.143 |  |  |  |  |  |  | 21 |  | 
14 | C[C@H]1CN(C(=O)c2ccc(-c3cncs3)cc2)CCN1C(=O)c1ccc2cc[nH]c2c1 |  |  |  |  |  |  | 0.065 |  |  |  |  |  |  | 5 |  | 
15 | C[C@H]1CN(C(=O)c2ccc(-c3ccccc3Cl)cn2)CCN1C(=O)c1ccc2cc[nH]c2c1 |  |  |  |  |  |  | 0.0372 |  |  |  |  |  |  | 18 |  | 
16 | Cc1cc(-c2ccccc2)ccc1C(=O)N1CCN(C(=O)c2ccc3cc[nH]c3c2)[C@@H](C)C1 |  |  |  |  |  |  | 0.0143 |  |  |  |  |  |  | 36 |  | 
17 | COc1cccc(-c2ccc(C(=O)N3CCN(C(=O)c4ccc5cc[nH]c5c4)CC3)cc2)c1 |  |  |  |  |  |  | 0.025 |  |  |  |  |  |  |  |  | 
18 | Cc1ccccc1-c1ccc(C(=O)N2CCN(C(=O)c3ccc4cc[nH]c4c3)[C@@H](C)C2)cc1F |  |  |  |  |  |  | 0.009 |  |  |  |  |  |  | 16 |  | 
19 | C[C@H]1CN(C(=O)c2ccc(-c3ccncc3)cc2)CCN1C(=O)c1ccc2cc[nH]c2c1 |  |  |  |  |  |  | 0.0127 |  |  |  |  |  |  | -2 |  | 

More lines, in order of falling IC50 [3], values ahead:

Row | Ki (D(3) dopamine receptor) [µM] | Ki [1] [µM] | Ki (Mu-type opioid receptor) [µM] | Ki [2] [µM] | Ki (Histamine H2 receptor) [µM] | Ki (D(2) dopamine receptor) [µM] | IC50 [3] [µM] | Ki [4] [µM] | Ki [5] [µM] | Ki [6] [µM] | Ki [7] [µM] | Ki [8] [µM] | Ki [9] [µM] | Activity [10] [%] | Activity [11] [%] | Structure (SMILES) | Activity [12] [%]
20 |  |  |  |  |  |  | 6.5 |  |  |  |  |  |  |  |  | O=C(c1ccc(-c2ccccc2)cc1)N1CCCN(C(=O)c2ccc3cc[nH]c3c2)CC1 | 
21 | > 10 | > 10 | > 10 | > 10 | > 10 | > 10 | 0.64 | > 10 | > 10 | > 10 | > 10 | > 10 | > 10 |  |  | COc1cccc(-c2ccc(C(=O)N3CCN(C(=O)c4ccc5cc[nH]c5c4)[C@H](C)C3)cc2)c1 | 
22 | > 10 | > 10 | > 10 | > 10 | > 10 | > 10 | 0.147 | > 10 | > 10 | > 10 | > 10 | > 10 | > 10 |  |  | C[C@H]1CN(C(=O)c2ccc(-c3cccc(F)c3)cc2)CCN1C(=O)c1ccc2cc[nH]c2c1 | 
23 |  |  |  |  |  |  | 0.123 |  |  |  |  |  |  | 17 |  | C[C@H]1CN(C(=O)c2ccc(-c3cn[nH]c3)cc2)CCN1C(=O)c1ccc2cc[nH]c2c1 | 
24 |  |  |  |  |  |  | 0.068 |  |  |  |  |  |  |  |  | COc1cccc(-c2ccc(C(=O)N3CCN(C(=O)c4ccc5cc[nH]c5c4)C[C@H]3C)cc2)c1 | 
25 | > 10 | > 10 | > 10 | > 10 | > 10 | > 10 | 0.064 | > 10 | > 10 | > 10 | > 10 | > 10 | > 10 |  |  | C[C@H]1CN(C(=O)c2ccc(-c3ccc(F)cc3)cc2)CCN1C(=O)c1ccc2cc[nH]c2c1 | 
26 | > 10 | > 10 | > 10 | > 10 | > 10 | > 10 | 0.0465 | > 10 | > 10 | > 10 | > 10 | > 10 | > 10 |  |  | C[C@H]1CN(C(=O)c2ccc(-c3cccc(OC(F)(F)F)c3)cc2)CCN1C(=O)c1ccc2cc[nH]c2c1 | 
27 | > 10 | > 10 | > 10 | > 10 | > 10 | > 10 | 0.026 | > 10 | > 10 | > 10 | > 10 | > 10 | > 10 |  |  | COc1ccccc1-c1ccc(C(=O)N2CCN(C(=O)c3ccc4cc[nH]c4c3)[C@@H](C)C2)cc1 | 
28 |  |  |  |  |  |  | 0.013 |  |  |  |  |  |  | 14 |  | C[C@H]1CN(C(=O)c2ccc(-c3ccccc3Cl)nc2)CCN1C(=O)c1ccc2cc[nH]c2c1 | 
